Converted amounts (≈) assume the structure as drawn.
Legend:
Type in all cases: functional
Staphylococcus aureus [1] = assay: In vitro inhibitory activity against Staphylococcus aureus (EryRc 011CB20)
How it was run: (§1)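 Two-fold agar dilution on Mueller-Hinton agar (pH 7.4). Inoculum from overnight plate cultures suspended in Mueller-Hinton broth, adjusted to 10^9 CFU/mL, diluted 1:200 and spotted by multipoint inoculator at about 10^4 CFU/spot. Plates incubated 37 °C for 20 h. MIC taken as lowest concentration with no visible growth.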

Staphylococcus aureus [2] = assay: In vitro inhibitory activity against Staphylococcus aureus (011UC4); how it was run: as §1
Escherichia coli = assay: In vitro inhibitory activity against Escherichia coli (250 UC5); how it was run: as §1
Haemophilus influenzae [3] = assay: In vitro inhibitory activity against Haemophilus influenzae (351HT3); how it was run: as §1
Streptococcus pyogenes = assay: In vitro inhibitory activity against Streptococcus pyogenes (02A1UC1); how it was run: as §1
Staphylococcus aureus [4] = assay: In vitro inhibitory activity against Staphylococcus aureus (EryRi 011GO25i); how it was run: as §1
Streptococcus pneumoniae [5] = assay: In vitro inhibitory activity against Streptococcus pneumoniae (032UC1); how it was run: as §1
Streptococcus pneumoniae [6] = assay: In vitro inhibitory activity against Streptococcus pneumoniae (EryRi 030SJ5i); how it was run: as §1
[7] = system: Staphylococcus epidermidis; assay: In vitro inhibitory activity against Staphylococcus epidermidis (EryRi 012GO11i); how it was run: as §1
Streptococcus pneumoniae [8] = assay: In vitro inhibitory activity against Streptococcus pneumoniae (EryRc 030SJ1); how it was run: as §1
Haemophilus influenzae [9] = assay: In vitro inhibitory activity against Haemophilus influenzae (351CB12); how it was run: as §1

Row | SMILES | MIC (Staphylococcus aureus [1]) | MIC (Staphylococcus aureus [2]) | MIC (Escherichia coli) | MIC (Haemophilus influenzae [3]) | MIC (Streptococcus pyogenes) | MIC (Staphylococcus aureus [4]) | MIC (Streptococcus pneumoniae [5]) | MIC (Streptococcus pneumoniae [6]) | MIC [7] | MIC (Streptococcus pneumoniae [8]) | MIC (Haemophilus influenzae [9])
1 | CC[C@H]1OC(=O)[C@H](C)C(=O)[C@H](C)[C@@H](O[C@@H]2O[C@H](C)C[C@H](N(C)C)[C@H]2O)[C@](C)(OC)C[C@@H](C)C(=O)[C@H](C)[C@H]2N(CCCCc3ccnc4c(OC)cccc34)C(=O)O[C@]12C | 40 µg/mL (≈ 48.4 µM) | 0.08 µg/mL (≈ 0.0968 µM) | 40 µg/mL (≈ 48.4 µM) | 2.5 µg/mL (≈ 3.03 µM) | 0.02 µg/mL (≈ 0.0242 µM) | 0.3 µg/mL (≈ 0.363 µM) | 0.02 µg/mL (≈ 0.0242 µM) | 0.08 µg/mL (≈ 0.0968 µM) | 0.08 µg/mL (≈ 0.0968 µM) | 20 µg/mL (≈ 24.2 µM) | 2.5 µg/mL (≈ 3.03 µM)
2 | CC[C@H]1OC(=O)[C@H](C)C(=O)[C@H](C)[C@@H](O[C@@H]2O[C@H](C)C[C@H](N(C)C)[C@H]2O)[C@](C)(OC)C[C@@H](C)C(=O)[C@H](C)[C@H]2N(NCCCc3ccnc4ccc(OC)cc34)C(=O)O[C@]12C | 40 µg/mL (≈ 48.4 µM) | 0.04 µg/mL (≈ 0.0484 µM) | 40 µg/mL (≈ 48.4 µM) | 1.2 µg/mL (≈ 1.45 µM) | 0.02 µg/mL (≈ 0.0242 µM) | 0.08 µg/mL (≈ 0.0967 µM) | 0.02 µg/mL (≈ 0.0242 µM) | 0.02 µg/mL (≈ 0.0242 µM) | 0.08 µg/mL (≈ 0.0967 µM) | 0.08 µg/mL (≈ 0.0967 µM) | 2.5 µg/mL (≈ 3.02 µM)
3 | CC[C@H]1OC(=O)[C@H](C)C(=O)[C@H](C)[C@@H](O[C@@H]2O[C@H](C)C[C@H](N(C)C)[C@H]2O)[C@](C)(OC)C[C@@H](C)C(=O)[C@H](C)[C@H]2N(CCCCc3cccc(Cl)c3)C(=O)O[C@]12C | 10 µg/mL (≈ 12.8 µM) | 0.04 µg/mL (≈ 0.0513 µM) | 40 µg/mL (≈ 51.3 µM) | 1.2 µg/mL (≈ 1.54 µM) | 0.02 µg/mL (≈ 0.0257 µM) | 0.6 µg/mL (≈ 0.77 µM) | 0.02 µg/mL (≈ 0.0257 µM) | 0.08 µg/mL (≈ 0.103 µM) | 0.15 µg/mL (≈ 0.192 µM) | 2.5 µg/mL (≈ 3.21 µM) | 1.2 µg/mL (≈ 1.54 µM)
4 | CC[C@H]1OC(=O)[C@H](C)[C@@H](O[C@H]2C[C@@](C)(OC)[C@@H](O)[C@H](C)O2)[C@H](C)[C@@H](O[C@@H]2O[C@H](C)C[C@H](N(C)C)[C@H]2O)[C@](C)(OC)C[C@@H](C)C(=O)[C@H](C)[C@H]2N(CCCCc3ccccc3)C(=O)O[C@]12C | 20 µg/mL (≈ 22.1 µM) | 0.3 µg/mL (≈ 0.331 µM) | 40 µg/mL (≈ 44.2 µM) | 2.5 µg/mL (≈ 2.76 µM) | 0.04 µg/mL (≈ 0.0442 µM) | 20 µg/mL (≈ 22.1 µM) | 0.02 µg/mL (≈ 0.0221 µM) | 1.2 µg/mL (≈ 1.33 µM) | 40 µg/mL (≈ 44.2 µM) | 10 µg/mL (≈ 11 µM) | 2.5 µg/mL (≈ 2.76 µM)
5 | CC[C@H]1OC(=O)[C@H](C)C(=O)[C@H](C)[C@@H](O[C@@H]2O[C@H](C)C[C@H](N(C)C)[C@H]2O)[C@](C)(OC)C[C@@H](C)C(=O)[C@@H](C)[C@H]2NC(=O)O[C@@]21C | 40 µg/mL (≈ 65.3 µM) | 5 µg/mL (≈ 8.16 µM) | 40 µg/mL (≈ 65.3 µM) | 20 µg/mL (≈ 32.6 µM) | 2.5 µg/mL (≈ 4.08 µM) | 40 µg/mL (≈ 65.3 µM) | 0.3 µg/mL (≈ 0.49 µM) | 40 µg/mL (≈ 65.3 µM) | 40 µg/mL (≈ 65.3 µM) | 40 µg/mL (≈ 65.3 µM) | 20 µg/mL (≈ 32.6 µM)
6 | CC[C@H]1OC(=O)[C@H](C)C(=O)[C@H](C)[C@@H](O[C@@H]2O[C@H](C)C[C@H](N(C)C)[C@H]2O)[C@](C)(OC)C[C@@H](C)/C(=N\OC2CCCN(CCCC3CCCCC3)C2)[C@H](C)[C@@H](O)[C@]1(C)O (some centres undefined) | 40 µg/mL (≈ 49.4 µM) | 0.15 µg/mL (≈ 0.185 µM) | 40 µg/mL (≈ 49.4 µM) | 5 µg/mL (≈ 6.17 µM) | 0.04 µg/mL (≈ 0.0494 µM) | 2.5 µg/mL (≈ 3.09 µM) | 0.02 µg/mL (≈ 0.0247 µM) | 0.15 µg/mL (≈ 0.185 µM) | 5 µg/mL (≈ 6.17 µM) | 0.6 µg/mL (≈ 0.741 µM) | 1.2 µg/mL (≈ 1.48 µM)
7 | CC[C@H]1OC(=O)[C@H](C)C(=O)[C@H](C)[C@@H](O[C@@H]2O[C@H](C)C[C@H](N(C)C)[C@H]2O)[C@](C)(OC)C[C@@H](C)/C(=N\OCCNCCN(C)C)[C@H](C)[C@@H](O)[C@]1(C)O | 40 µg/mL (≈ 55.8 µM) | 0.6 µg/mL (≈ 0.837 µM) | 40 µg/mL (≈ 55.8 µM) | 40 µg/mL (≈ 55.8 µM) | 0.15 µg/mL (≈ 0.209 µM) | 5 µg/mL (≈ 6.97 µM) | 0.15 µg/mL (≈ 0.209 µM) | 10 µg/mL (≈ 13.9 µM) | 1.2 µg/mL (≈ 1.67 µM) | 40 µg/mL (≈ 55.8 µM) | 20 µg/mL (≈ 27.9 µM)
8 | CCCCCCCCCCN1CCCC(O/N=C2\[C@H](C)C[C@@](C)(OC)[C@H](O[C@@H]3O[C@H](C)C[C@H](N(C)C)[C@H]3O)[C@@H](C)C(=O)[C@@H](C)C(=O)O[C@H](CC)[C@@](C)(O)[C@H](O)[C@H]2C)C1 (some centres undefined) | 10 µg/mL (≈ 12.1 µM) | 0.6 µg/mL (≈ 0.726 µM) | 40 µg/mL (≈ 48.4 µM) | 20 µg/mL (≈ 24.2 µM) | 0.08 µg/mL (≈ 0.0968 µM) | 0.6 µg/mL (≈ 0.726 µM) | 0.08 µg/mL (≈ 0.0968 µM) | 0.3 µg/mL (≈ 0.363 µM) | 0.6 µg/mL (≈ 0.726 µM) | 1.2 µg/mL (≈ 1.45 µM) | 5 µg/mL (≈ 6.05 µM)
9 | CC[C@H]1OC(=O)[C@H](C)C(=O)[C@H](C)[C@@H](O[C@@H]2O[C@H](C)C[C@H](N(C)C)[C@H]2O)[C@](C)(OC)C[C@@H](C)/C(=N\OC2CCCN(C)C2)[C@H](C)[C@@H](O)[C@]1(C)O (some centres undefined) | 40 µg/mL (≈ 57.1 µM) | 0.08 µg/mL (≈ 0.114 µM) | 40 µg/mL (≈ 57.1 µM) | 10 µg/mL (≈ 14.3 µM) | 0.04 µg/mL (≈ 0.0571 µM) | 0.3 µg/mL (≈ 0.429 µM) | 0.02 µg/mL (≈ 0.0286 µM) | 40 µg/mL (≈ 57.1 µM) | 0.6 µg/mL (≈ 0.857 µM) | 10 µg/mL (≈ 14.3 µM) | 10 µg/mL (≈ 14.3 µM)
